Compound activity as filed in PubChem BioAssay.
T cruzi inh – blocks replication of Trypanosoma cruzi. T. cruzi beta-gal in NIH3T3, luminescence, 90 h. inhibition, % (concentration not given with the values). actives 1.4% (n = 300,000);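 active = mean inhibition across valid replicates above about 55%, limit read from the data; inconclusive = mean below that limit but half or more replicates reach it; inactive = mean below it, under half of replicates reach it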;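 also: signal also drops with host cell toxicity which is not excluded here; higher percent means less beta-gal luminescence so fewer parasites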
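System: mouse NIH/3T3 fibroblasts infected with β-gal-expressing T. cruzi Tulahuen C4 / Input: NIH/3T3 cells, 5,000 per well / Buffer or medium: Low-serum DMEM with 2% FBS / Probe or stimulus: 5000 reporter trypomastigotes per well / Schedule: ≥90 h infection period, 3 h prior cell attachment / Measured by: GalScreen luminescence, 60 min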
SKKanGAS inh – SKKanGAS growth inhibition; S. pyogenes SKKanGAS, kanamycin growth, BacTiter-Glo, 6 h; actives 1.3% (n = 300,000); inhibition, % at 7.5 µM;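 active = mean replicate score, as percent of positive control median, at least 50; inconclusive = mean below 50 but one replicate at or above 50; inactive = mean and every replicate below 50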;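 also: strain carries kanamycin resistance gene driven by streptokinase promoter and grows in 40 µg/ml kanamycin; loss of luminescence reflects streptokinase promoter inhibition or plain growth inhibition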
Beta apoptosis – blocks beta cell apoptosis. INS-1E cytokine-induced death, ATP luminescence, 48 h; percent of positive-control rescue, neutral wells zero. protection from apoptosis, % (concentration not given with the values). actives 0.8% (n = 300,000);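 active = Every replicate reaches about 75%, or at least half do and their mean reaches it too, limit read from the data; inconclusive = At least half of replicates reach the limit but their mean does not; inactive = Under half of replicates reach the limit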;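 also: higher means more ATP so stronger rescue from cytokine killing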
Mdm2 MdmX PPI – disrupts the human Mdm2-MdmX interaction. O15151+Q00987. SaOS-2 split-luciferase Mdm2/MdmX complementation, luminescence. inhibition, % at 8 µM. actives 3% (n = 330,000);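 active = inhibition of at least 50% at 8 µM in the primary screen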
Calb FLC – affects C. albicans growth with fluconazole | C. albicans CaCi-2 + fluconazole, Alamar Blue growth, 48 h | AID 1979 | actives 0.57% (n = 300,000) | growth inhibition, % (concentration not given with the values);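 active = growth inhibition above about 58% in most replicates, limit read from the data, passing the limit was not always enough; inconclusive = exactly half the replicates above a set limit; inactive = most replicates below a set limit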;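 also: all wells also contain fluconazole at 8 µg/ml as a sub-toxic cotreatment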
CSC inhib – cancer stem cell inhibition. actives 1.1% (n = 300,000). cancer stem cell-like cells viability, luminescence. inhibition, % at 7.5 µM; in the data active = inhibition above about 75%; inconclusive = no clear call, values can overlap the other calls; tested in HMLE shEcad cells
Mdm2 MdmX conf – human Mdm2/MdmX binding inhibition, confirmed; shares compounds with Mdm2 MdmX PPI; luminescent assay; inhibition, % at 8 µM; actives 55% (n = 10,000); AID 489028; in the data active = inhibition above about 40%
FLuc counter – inhibits full-length luciferase, flagging false Mdm2/MdmX hits; inhibition, % at 8 µM; SaOS-2 full-length luciferase counterscreen, luminescence; actives 77% (n = 6,200); shares compounds with Mdm2 MdmX PPI;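 active = mean inhibition at 8 µM reaching about 37%, which flags the compound as non-specific, limit read from the data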;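 also: p53-null SaOS-2 cells with luciferase driven by a doxycycline-inducible promoter; compound on cells about two nights before reading with doxycycline added after day one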
Each line names hits and unclear results; the compound was inactive in the other large screens (follow-up assays come after a bar, where shown). Only some compounds are listed: those with a hit (about 5.7% of all), similar ones and a draw of the others.

Cc1cc(C(=O)c2ccc(C(C)(C)C)cc2)c(NC(=O)CCl)s1	Mdm2 MdmX PPI 78 | Mdm2 MdmX conf inactive
NC(=O)c1sc2nc3c(c(-c4cccnc4)c2c1N)CCC3	none
Cc1cc2oc(C(=O)Nc3ccc(S(N)(=O)=O)cc3)c(C)c2cc1Cl	Mdm2 MdmX PPI 55.0 (no result: Beta apoptosis) | Mdm2 MdmX conf 47.8 | FLuc counter 58.2
COc1ccc([C@@H]2COc3c(ccc4c3C=CC(C)(C)O4)C2)c(OC)c1	none
CSc1nc(C(C)C)ccc1CNC(=O)CC(C)c1ccccc1 (stereo not drawn)	none
O=C(c1ccoc1)N1CCC2(CC1)Oc1ccc(F)cc1C(=O)C21CC(c2cccnc2)=NO1 (stereo not drawn)	none
Cc1sc(NC(=O)CCl)c(C(=O)c2ccccc2)c1C	Mdm2 MdmX PPI 54 | Mdm2 MdmX conf inactive
COC(=O)Cn1c2ccc(C)cc2c2nc3ccccc3nc21	none (no result: Beta apoptosis, CSC inhib)
O=C(Nc1cc(S(=O)(=O)N2CCOCC2)ccc1Cl)c1cc([N+](=O)[O-])ccc1Cl	Mdm2 MdmX PPI 97 (no result: T cruzi inh, SKKanGAS inh, Calb FLC) | Mdm2 MdmX conf 44 | FLuc counter inactive
COc1ccc(CCN2CC(C(=O)Nc3ccc(S(C)(=O)=O)cc3)CC2=O)cc1OC (stereo not drawn)	none (no result: CSC inhib)
Cc1ccc(C(=O)Nc2cc3ccccc3oc2=O)cc1	Mdm2 MdmX PPI 89, CSC inhib inconclusive | Mdm2 MdmX conf 85 | FLuc counter inactive
c1ccc(CNc2ncnc3ccccc23)cc1	none
COc1ccccc1OCC(O)Cn1c(=N)n(CCN2CCCCC2)c2ccccc21 (stereo not drawn)	Mdm2 MdmX PPI 56 | Mdm2 MdmX conf 46 | FLuc counter 74
CCc1nc2ccccc2c(C(=O)O)c1C	none
Cc1ccccc1N1CCN(CCCN2C(=O)CC(=C(c3ccccc3)c3ccccc3)C2=O)CC1	none
CC(=O)Nc1cccc(-c2nc3ccccc3o2)c1	none
O=C(C[C@H]1C/C=C\CC[C@@H](Cc2ccc(F)cc2)C(=O)O[C@H](c2ccccc2)CNC1=O)N[C@H](CO)Cc1ccccc1	none (no result: T cruzi inh, SKKanGAS inh, Calb FLC)
Oc1ccc(/C(Cc2ccccn2)=N\Nc2ccccc2)c(O)c1	none
Cc1nc2c(-c3ccc(F)cc3)cnn2c(N)c1-c1ccc(F)cc1	Mdm2 MdmX PPI 60.5 | Mdm2 MdmX conf 47.0 | FLuc counter 143.8
COc1ccc(OC)c(-n2nnnc2SCC(=O)Nc2ccc3c(c2)OCCO3)c1	Mdm2 MdmX PPI 82 | Mdm2 MdmX conf inactive
CSc1ccc(/C=C(/NC(=O)c2ccco2)C(=O)N2CCOCC2)cc1	none
CCc1nc(N=C(N)N)nc2ccccc12	T cruzi inh inconclusive, Mdm2 MdmX PPI 59.0 | Mdm2 MdmX conf inactive
CN(C)C(=O)CSc1cccc2cccnc12	Mdm2 MdmX PPI 70 | Mdm2 MdmX conf inactive
CC1CC(C)CN(Cc2nc(N)nc(Nc3ccc4ccccc4c3)n2)C1 (stereo not drawn)	SKKanGAS inh 51.8, Mdm2 MdmX PPI 61.8 | Mdm2 MdmX conf 66.6 | FLuc counter 56.7
COc1ccc(NC(=O)c2cc(=O)c3ccccc3o2)cc1Cl	Mdm2 MdmX PPI 52 | Mdm2 MdmX conf 47 | FLuc counter 95
O=C(CCCN1C(=O)/C(=C\c2cccs2)SC1=S)Nc1ccc(C(=O)O)cc1	none
COC(=O)c1ccccc1NC(=O)c1ccc(-c2ccc(Br)cc2)o1	Mdm2 MdmX PPI 58.3 | Mdm2 MdmX conf 62.4 | FLuc counter 151.6
Cc1ccc(NC(=O)CN2C(=O)NC(Cc3c[nH]c4ccccc34)C2=O)cc1 (stereo not drawn)	none (no result: T cruzi inh, SKKanGAS inh, Calb FLC)
Cc1cc(NCCOCCO)n2ncc(-c3ccc(Cl)cc3)c2n1	Mdm2 MdmX PPI 61.2 | Mdm2 MdmX conf 53.5 | FLuc counter 58.7
Clc1ccc(C2=Nn3c(nnc3-c3n[nH]c4c3CCC4)SC2)cc1	Mdm2 MdmX PPI 85.3 | Mdm2 MdmX conf 68.5 | FLuc counter 44.5
CC1CC(C)CN(CCCNC(=O)CN2C(=O)c3cccnc3Oc3ccc(Cl)cc32)C1 (stereo not drawn)	none
CCOc1ccc(C(=O)Nc2cccc(C(=O)O)c2)cc1Cl	none (no result: Beta apoptosis)
COc1cccc(/C=N/NC(=O)c2c(C)nc3ccc(Cl)cn23)c1O	SKKanGAS inh 103, Beta apoptosis 123, Mdm2 MdmX PPI 68, Calb FLC 104 | Mdm2 MdmX conf 78 | FLuc counter inactive
COc1ccc(NC(=O)NNC(=O)c2ccc(-c3ccccc3)cc2)cc1	Mdm2 MdmX PPI 59 | Mdm2 MdmX conf inactive
Cc1ccc(N2C(=O)C(Cl)=C(N3CCCCCC3)C2=O)c(C)c1	none
O=C(CN1CCN(c2ccc(F)cc2)CC1)NCc1ccc(Cl)cc1	none
O=C1[C@@H](Oc2ccccc2)[C@@H](c2ccncc2)N1c1ccccc1	Mdm2 MdmX PPI 53 (no result: T cruzi inh, SKKanGAS inh, Beta apoptosis, Calb FLC, CSC inhib) | Mdm2 MdmX conf 48 | FLuc counter 48
N/C(=N\OC(=O)c1cccc(Cn2cc(C(F)(F)F)ccc2=O)c1)c1ccccc1	Beta apoptosis 113, Mdm2 MdmX PPI 68 | Mdm2 MdmX conf inactive
COc1ccc(CN2C(=O)/C(=C/c3ccncc3)SC2=S)cc1	Mdm2 MdmX PPI 75 | Mdm2 MdmX conf 76 | FLuc counter 39
c1csc(CNc2ncnc3ccc(-c4ccc5c(c4)OCCO5)cc23)c1	none (no result: T cruzi inh, SKKanGAS inh, Calb FLC, CSC inhib)
CCN1CCN(c2ccc(S(=O)(=O)N3CCCCC3)cc2NC(=O)Cc2ccc(Cl)c(Cl)c2)CC1	T cruzi inh 63, Mdm2 MdmX PPI 64 | Mdm2 MdmX conf inactive | FLuc counter 80
CN(C)CCCOc1ccc(C(C)(C)c2ccccc2)cc1	none (no result: Beta apoptosis)
c1ccc(CN2CCC(Nc3nc(-c4ccccc4)nc4ccccc34)CC2)cc1	Mdm2 MdmX PPI 83, CSC inhib 139 | Mdm2 MdmX conf inactive | FLuc counter 85
COc1ccccc1CN(C)C(=O)c1cc(-c2cccs2)nc2ccccc12	Mdm2 MdmX PPI 61 | Mdm2 MdmX conf inactive | FLuc counter 57
Cc1ccc(CC(=O)NCc2ccc(F)cc2)cc1	Mdm2 MdmX PPI 58 | Mdm2 MdmX conf 48 | FLuc counter 59
CC(=O)CSc1nnc2c3ccccc3nc(C(C)(C)C)n12	none
O=c1c2ccccc2nc(COc2ccccc2)n1/N=C/c1ccc(O)cc1O	T cruzi inh 57, Beta apoptosis 87, Mdm2 MdmX PPI 66 | Mdm2 MdmX conf 58 | FLuc counter inactive
CCCCn1c(-c2ccc(Cl)c(Cl)c2)nc2cc3[nH]c(=O)c(C(C)C)nc3cc21	none
COc1ccc(S(=O)(=O)NCCCN2CCCC2=O)c(OC)c1	none
COc1ccc(CCC(=O)NCCOc2ccccc2Cl)cc1	none
CN1CCN(CCC(=O)N2c3ccccc3Sc3ccc(Cl)cc32)CC1	none
COc1ccccc1Nc1nc(-c2sc(NC(=O)c3ccco3)nc2C)cs1	none
CCOC(=O)c1sc(=NC(=O)c2ccc(S(=O)(=O)N(C)c3ccccc3)cc2)n(C)c1C	Mdm2 MdmX PPI 63 | Mdm2 MdmX conf inactive
Cc1nonc1NC(=O)CSc1nc(C2CCCCC2)nc2ccccc12	none
Cc1ccc(CN2C(=O)c3ccccc3Sc3ccc(C(=O)NCCN4CCOCC4)cc32)cc1	Mdm2 MdmX PPI 52 | Mdm2 MdmX conf 54 | FLuc counter 69
